# Measured values of several laboratories.
# Each line is one published result; the experiments were not run side by side.
# Target: Homeodomain-interacting protein kinase 2 (HIPK2, Homo sapiens, UniProt Q9H2X6)
SMILES,read-out,action,technique,concentration,quantity,value
Cn1cncc1[C@@](O)(COc1ccc(C#N)cc1-c1ccc(OC(F)(F)F)cc1)c1ccc(C#N)cc1,cell-free assay,,competition with immobilised ligand,1 µM,remaining binding,100%
Cn1cc(-c2cc(F)cc(N3CCn4c(cc5c4CCCC5)C3=O)c2CO)cc(Nc2ccc(N3CCN(C4COC4)CC3)cn2)c1=O,enzyme activity,inhibitor,,0.1 µM,inhibition,9%
N#CC1(c2ccccn2)CCN(Cc2cc(C(=O)O)c(=O)n3ccccc23)CC1,cell-free assay,,competition with immobilised ligand,1 µM,remaining binding,66%
CC(C)(C)c1cc(C=C(C#N)C#N)cc(Br)c1O,enzyme activity,inhibitor,,0.5 µM,remaining activity,110%
Nc1ncc(-c2nc(N3CCOCC3)nc(N3CCOCC3)n2)c(C(F)F)n1,binding,,competition with immobilised ligand,10 µM,remaining binding,59%
Cc1nn(C)cc1-c1nc2c(N3CCN(Cc4ccc(Cl)cc4)CC3)c(Cl)cnc2[nH]1,binding,,competition with immobilised ligand,1 µM,remaining binding,70%
COc1ncccc1-c1cnn2ccc(N3CCN(C(=O)OC(C)C)CC3)nc12,binding,,competition with immobilised ligand,1 µM,remaining binding,88%
Cn1cc(-c2cccc(N3CCc4c(sc5c4CC(C)(C)C5)C3=O)c2CO)cc(Nc2ccncn2)c1=O,enzyme activity,inhibitor,,1 µM,inhibition,-4%
O=c1[nH]c2ccccc2n1C1CCN(Cc2ccc(-c3[nH]c4cc5ncnc5cc4nc3-c3ccccc3)cc2)CC1,cell-free assay,,,0.5 µM,remaining signal,110%
